ChEMBL document CHEMBL3259615, “Combination of triple bond and adamantane ring on the vitamin D side chain produced partial agonists for vitamin D receptor” (J Med Chem, 2014)
The source made the active and inactive calls. The calls are words filed in the database; no cut-off is given here.

Experiments:
[1] = target: T1, Vitamin D3 receptor (Homo sapiens, UniProt P11473); experiment: Transactivation of human VDR expressed in HEK293 cells cotransfected with mouse VDRE, Tk-Sppx3-LUC reporter plasmid measured after 24 hrs by luciferase reporter assay; assay type: cell-based
T1 sequence (P11473 whole entry): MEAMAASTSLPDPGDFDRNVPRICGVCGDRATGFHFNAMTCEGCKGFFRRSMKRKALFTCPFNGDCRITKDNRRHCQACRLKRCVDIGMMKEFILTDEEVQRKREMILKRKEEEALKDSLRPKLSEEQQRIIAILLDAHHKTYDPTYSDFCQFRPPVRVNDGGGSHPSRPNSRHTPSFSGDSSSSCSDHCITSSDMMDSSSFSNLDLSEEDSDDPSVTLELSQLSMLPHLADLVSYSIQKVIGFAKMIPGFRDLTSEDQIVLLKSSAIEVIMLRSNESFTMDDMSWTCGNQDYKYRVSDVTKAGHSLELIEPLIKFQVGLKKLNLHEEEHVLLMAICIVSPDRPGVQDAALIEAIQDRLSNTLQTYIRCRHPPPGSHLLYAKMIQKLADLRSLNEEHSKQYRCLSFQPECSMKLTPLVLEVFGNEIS
In short: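 HEK293 cells in DMEM with 5% FBS, calcium phosphate-transfected per well with 50 ng TK-Spp×3-LUC (mouse osteopontin VDRE), 10 ng pCMX-β-galactosidase, 15 ng pCMX-VDR and 15 ng pCMX-RXRα. Compounds were tested across a concentration range and cells harvested after 16–24 h. Luciferase was normalised to β-galactosidase. EC50 and efficacy relative to 1,25(OH)₂D₃.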

[2] = tested on: U-937; experiment: Induction of cathelicidine antimicrobial peptide mRNA in human U937 cells at 100 nM after 24 hrs by real-time PCR relative to skin cells; assay type: functional
In short: (§1)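 THP-1 and U937 cells were grown in RPMI1640 with 10% FBS and penicillin/streptomycin at 37 °C under 5% CO₂, and plated at 1 × 10⁴ cells/well. After 24 h, cells got an ethanol control, 100 nM 1,25(OH)₂D₃ or 100 nM analogue for 24 h. RNA was extracted by a chloroform method and reverse-transcribed. CAMP was measured by SYBR Green real-time PCR, normalized to ACTIN mRNA and compared with 1,25(OH)₂D₃.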

[3] = tested on: U-937; experiment: Induction of cyp24A1 mRNA expression in human U937 cells at 100 nM after 24 hrs by real-time PCR relative to 1-alpha,25-dihydroxyvitamin D3; assay type: functional
In short: (§2)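 Cells seeded at 1 × 10⁴ per well and treated 24 h later with ethanol vehicle or 100 nM ligand for 24 h. Total RNA taken by a chloroform method, reverse-transcribed, and target mRNA quantified by SYBR Green real-time PCR, normalized to ACTIN mRNA. Culture media: HEK293 in DMEM 5% FBS; SW480 and HaCaT in DMEM 10% FBS; MG63 in MEM 10% FBS; THP-1 and U937 in RPMI1640 10% FBS; all at 37 °C, 5% CO₂.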

[4] = target: T1, Vitamin D3 receptor; experiment: Activation of human VDR expressed in HEK293 cells cotransfected CMX-GAL4-SRC1 and 4-tk-LUC assessed as SRC1 interaction with AF2 surface of VDR by mammalian two-hybrid assay; assay type: cell-based
In short: (§3)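 HEK293 cells in DMEM with 5% FBS, per well: 50 ng TK-MH100(UAS)×4-LUC reporter, 10 ng pCMX-β-galactosidase, 15 ng pCMX-VP16-VDR, and 15 ng of a GAL4 fusion. The fusion was RXRα for heterodimerisation, SRC-1 for coactivator binding, N-CoR, or SMRT (NCoR2). Cells were treated across a concentration range. Luciferase was normalised to β-galactosidase.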

[5] = target: T1, Vitamin D3 receptor; experiment: Activation of human VDR expressed in HEK293 cells cotransfected CMX-GAL4-N-CoR and 4-tk-LUC assessed as inhibition of N-CoR binding to VDR by mammalian two-hybrid assay; assay type: cell-based; in short: as §3
[6] = target: T2, Vitamin D3 receptor (Homo sapiens) (UniProt P11473); conditions: HEK293, 10 to 1000 nM
T2 sequence (whole entry): T1 sequence (P11473 whole entry)

[7] = tested on: THP-1; experiment: Induction of cyp24A1 mRNA expression in human THP1 cells at 100 nM after 24 hrs by real-time PCR relative to 1-alpha,25-dihydroxyvitamin D3; assay type: functional; in short: as §2
[8] = tested on: HaCaT; experiment: Induction of cathelicidine antimicrobial peptide mRNA expression in human HaCaT cells at 100 nM after 24 hrs by real-time PCR relative to 1-alpha,25-dihydroxyvitamin D3; assay type: functional; in short: as §2
[9] = tested on: THP-1; experiment: Induction of cathelicidine antimicrobial peptide mRNA expression in human THP1 cells at 100 nM after 24 hrs by real-time PCR relative to skin cells; assay type: functional; in short: as §1
[10] = target: T1, Vitamin D3 receptor; experiment: Activation of human VDR expressed in HEK293 cells cotransfected CMX-GAL4-RXRalpha and 4-tk-LUC assessed as heterodimerization with RXRalpha by mammalian two-hybrid assay; assay type: cell-based; in short: as §3
[11] = tested on: HaCaT; experiment: Induction of cyp24A1 mRNA expression in human HaCaT cells at 100 nM after 24 hrs by real-time PCR relative to 1-alpha,25-dihydroxyvitamin D3; assay type: functional; in short: as §2
[12] = tested on: THP-1; experiment: Induction of cathelicidine antimicrobial peptide mRNA expression in human THP1 cells at 100 nM after 24 hrs by real-time PCR relative to 1-alpha,25-dihydroxyvitamin D3; assay type: functional; in short: as §2
[13] = tested on: SW480; experiment: Induction of cyp24A1 mRNA expression in human SW480 cells at 100 nM after 24 hrs by real-time PCR relative to 1-alpha,25-dihydroxyvitamin D3; assay type: functional; in short: as §2
[14] = tested on: U-937; experiment: Induction of cathelicidine antimicrobial peptide mRNA expression in human U937 cells at 100 nM after 24 hrs by real-time PCR relative to 1-alpha,25-dihydroxyvitamin D3; assay type: functional; in short: as §2
[15] = target: T1, Vitamin D3 receptor; experiment: Activation of human VDR expressed in HEK293 cells cotransfected CMX-GAL4-NCoR2 and 4-tk-LUC assessed as inhibition of NCoR2 binding to VDR by mammalian two-hybrid assay; assay type: cell-based; in short: as §3
[16] = tested on: MG-63; experiment: Induction of cyp24A1 mRNA expression in human MG63 cells at 100 nM after 24 hrs by real-time PCR relative to 1-alpha,25-dihydroxyvitamin D3; assay type: functional; in short: as §2
[17] = tested on: SW480; experiment: Induction of TRPV6 mRNA expression in human SW480 cells at 100 nM after 24 hrs by real-time PCR relative to 1-alpha,25-dihydroxyvitamin D3; assay type: functional; in short: as §2
[18] = target: T1, Vitamin D3 receptor; experiment: Displacement of [3H]-1,25(OH)2D3 from GST-fused human VDR-LBD expressed in Escherichia coli BL21
In short: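 hVDR-LBD (aa 140–427) as a GST fusion from E. coli BL21 sonicated lysate, 1 μg in pH 7.5 Tris/KCl/DTT/CHAPS buffer with BSA. Ligand in EtOH was preincubated 30 min at RT. [26,27-methyl-³H]-1,25(OH)₂D₃ was then added for 20 h at 4 °C. Free ligand was removed with dextran-coated charcoal and centrifugation, and bound radioactivity counted. IC50 from at least two triplicate runs.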

[19] = tested on: HEK293; experiment: Induction of cyp24A1 mRNA expression in HEK293 cells at 100 nM after 24 hrs by real-time PCR relative to 1-alpha,25-dihydroxyvitamin D3; assay type: functional, Homo sapiens; in short: as §2
[20] = target: T2, Vitamin D3 receptor (Homo sapiens); experiment: Inhibition of 1,25(OH)2D3-induced transactivation of human VDR expressed in HEK293 cells cotransfected with mouse VDRE, Tk-Sppx3-LUC reporter plasmid measured after 24 hrs by luciferase reporter assay; assay type: cell-based
In short: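 HEK293 cells in DMEM with 5% FBS were calcium-phosphate cotransfected with TK-Spp×3-LUC reporter, pCMX-β-galactosidase, pCMX-VDR and pCMX-RXRα. Cells were then exposed to a range of test concentrations together with 10 nM 1,25(OH)₂D₃. Harvest came 16–24 h later, with luciferase normalized to β-galactosidase.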

[21] = tested on: HEK293; experiment: Induction of cyp24A1 mRNA expression in HEK293 cells at 100 nM after 24 hrs by real-time PCR; assay type: functional, cell-based; conditions: Homo sapiens; in short: as §2

| Structure (SMILES) | EC50 [1] | fold change (FC) [2] | Activity [3] | EC50 [4] | EC50 [5] | inhibition [6] | Activity [7] | Activity [8] | fold change (FC) [9] | EC50 [10] | Activity [11] | Activity [12] | Activity [13] | Activity [14] | EC50 [15] | Activity [16] | Activity [17] | IC50 [18] | Activity [19] | Activity [21] | other results |
| --- | --- | --- | --- | --- | --- | --- | --- | --- | --- | --- | --- | --- | --- | --- | --- | --- | --- | --- | --- | --- | --- |
| C=C1[C@H](O)CC(=C/C=C2\CCC[C@]3(C)[C@@H]([C@H](C)CC#C[C@@H](O)CC45CC6CC(CC(C6)C4)C5)CC[C@@H]23)C[C@H]1O | 1.1 nM | 3.5 | 50% | 13.5 nM | 1.8 nM | Active | 10% | 15% | 3.5 | 0.8 nM | 10% | 55% | 10% | 65% | 2.8 nM | 50% | 35% | 12 nM | 30% | – | – |
| C=C1[C@H](O)CC(=C/C=C2\CCC[C@]3(C)[C@@H]([C@H](C)/C=C/C[C@H](O)C45CC6CC(CC(C6)C4)C5)CC[C@@H]23)C[C@H]1O | – | – | – | – | – | – | – | – | – | – | – | – | – | – | – | – | – | – | – | – | inhibition [20]: Dose-dependent effect |
| C=C1[C@H](O)CC(=C/C=C2\CCC[C@]3(C)[C@@H]([C@H](C)CC#C[C@H](O)CC45CC6CC(CC(C6)C4)C5)CC[C@@H]23)C[C@H]1O | 1.5 nM | 3.5 | 50% | 6.5 nM | 3.7 nM | Active | 10% | 20% | 3.5 | 2.3 nM | 10% | 74% | 10% | 75% | 2.4 nM | 50% | 40% | 13 nM | 45% | – | – |
| C=C1/C(=C\C=C2/CCC[C@]3(C)[C@@H]([C@H](C)CCCC(C)(C)O)CC[C@@H]23)C[C@@H](O)C[C@@H]1O | – | – | – | – | – | – | – | – | – | – | – | – | – | – | – | – | – | – | – | Active | – |
| C=C1[C@H](O)CC(=C/C=C2\CCC[C@]3(C)[C@@H]([C@H](C)CC#C[C@@H](O)C45CC6CC(CC(C6)C4)C5)CC[C@@H]23)C[C@H]1O | 0.07 nM | – | 85% | 1.5 nM | 0.4 nM | inactive | 70% | 60% | – | 0.6 nM | 30% | 105% | 50% | 125% | 0.5 nM | 50% | 65% | 0.5 nM | – | Active | – |
| C=C1[C@H](O)CC(=C/C=C2\CCC[C@]3(C)[C@@H]([C@H](C)CC#C[C@H](O)C45CC6CC(CC(C6)C4)C5)CC[C@@H]23)C[C@H]1O | 6.6 nM | – | 1% | 15 nM | 4 nM | Active | 1% | 15% | – | 4.4 nM | 22% | 20% | 32% | 30% | 4.1 nM | 5% | 30% | 12 nM | 15% | – | – |
